Data from ChEMBL document CHEMBL1781932 (J Med Chem, 2011).
Converted amounts (≈) assume the structure as drawn.

Experiments:
Format in all cases: functional
Staphylococcus aureus [1] = assay: Antimicrobial activity against tetracycline-susceptible Staphylococcus aureus isolate 101 by CLSI dilution method
Staphylococcus aureus [2] = assay: Antimicrobial activity against methicillin-, tetracycline-resistant Staphylococcus aureus isolate 161 harboring tetM gene by CLSI dilution method
Staphylococcus aureus [3] = assay: Antimicrobial activity against tetracycline-resistant Staphylococcus aureus isolate 158 harboring tetK gene by CLSI dilution method
Enterococcus faecalis [4] = assay: Antimicrobial activity against tetracycline-susceptible Enterococcus faecalis isolate 103 by CLSI dilution method
Outline: (§1)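 Broth microdilution per CLSI in fresh cation-adjusted Mueller Hinton broth, kept at 4 °C before testing, with defibrinated horse blood added as appropriate. Strains were from ATCC. MIC in µg/mL. Runs were accepted when comparator antibiotics against ATCC quality-control strains fell within recommended ranges.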

Enterococcus faecalis [5] = assay: Antimicrobial activity against tetracycline-resistant Enterococcus faecalis isolate 159 harboring […] gene by CLSI dilution method
Streptococcus pneumoniae [6] = assay: Antimicrobial activity against tetracycline-susceptible Streptococcus pneumoniae isolate 106 by CLSI dilution method; outline: as §1
Streptococcus pneumoniae [7] = assay: Antimicrobial activity against tetracycline-resistant Streptococcus pneumoniae isolate 160 harboring tetM gene by CLSI dilution method
Escherichia coli [8] = assay: Antimicrobial activity against tetracycline-susceptible Escherichia coli isolate 107 by CLSI dilution method; outline: as §1
Escherichia coli [9] = assay: Antimicrobial activity against tetracycline-resistant Escherichia coli isolate 155 harboring tetA gene by CLSI dilution method
Acinetobacter baumannii = assay: Antimicrobial activity against tetracycline-susceptible Acinetobacter baumannii isolate 110 by CLSI dilution method; outline: as §1
Pseudomonas aeruginosa = assay: Antimicrobial activity against tetracycline-susceptible Pseudomonas aeruginosa isolate 111 by CLSI dilution method; outline: as §1
Enterobacter cloacae = assay: Antimicrobial activity against tetracycline-susceptible Enterobacter cloacae isolate 108 by CLSI dilution method; outline: as §1
Klebsiella pneumoniae [10] = assay: Antimicrobial activity against tetracycline-susceptible Klebsiella pneumoniae isolate 109 by CLSI dilution method; outline: as §1
Klebsiella pneumoniae [11] = assay: Antimicrobial activity against tetracycline-resistant Klebsiella pneumoniae isolate 153 harboring tetA gene by CLSI dilution method

SMILES | MIC (Staphylococcus aureus [1]) | MIC (Staphylococcus aureus [2]) | MIC (Staphylococcus aureus [3]) | MIC (Enterococcus faecalis [4]) | MIC (Enterococcus faecalis [5]) | MIC (Streptococcus pneumoniae [6]) | MIC (Streptococcus pneumoniae [7]) | MIC (Escherichia coli [8]) | MIC (Escherichia coli [9]) | MIC (Acinetobacter baumannii) | MIC (Pseudomonas aeruginosa) | MIC (Enterobacter cloacae) | MIC (Klebsiella pneumoniae [10]) | MIC (Klebsiella pneumoniae [11])
CN(C)Cc1ccc2cc3c(c(O)c2c1)C(=O)C1=C(O)[C@]2(O)C(=O)C(C(N)=O)=C(O)[C@@H](N(C)C)[C@@H]2C[C@@H]1C3 | 0.25 µg/mL (≈ 0.479 µM) | 1 µg/mL (≈ 1.92 µM) | 0.25 µg/mL (≈ 0.479 µM) | 0.25 µg/mL (≈ 0.479 µM) | 1 µg/mL (≈ 1.92 µM) | 0.0313 µg/mL (≈ 0.06 µM) | 0.125 µg/mL (≈ 0.24 µM) | 1 µg/mL (≈ 1.92 µM) | 4 µg/mL (≈ 7.67 µM) | 2 µg/mL (≈ 3.83 µM) | > 32 µg/mL | 2 µg/mL (≈ 3.83 µM) | 2 µg/mL (≈ 3.83 µM) | 4 µg/mL (≈ 7.67 µM)
COCCOc1c2c(c(O)c3cc(CN4CCC4)ccc13)C(=O)C1=C(O)[C@]3(O)C(=O)C(C(N)=O)=C(O)[C@@H](N(C)C)[C@@H]3C[C@@H]1C2 | 0.25 µg/mL (≈ 0.411 µM) | 2 µg/mL (≈ 3.29 µM) | 0.5 µg/mL (≈ 0.823 µM) | 0.5 µg/mL (≈ 0.823 µM) | 2 µg/mL (≈ 3.29 µM) | 0.0313 µg/mL (≈ 0.0515 µM) | 0.25 µg/mL (≈ 0.411 µM) | 2 µg/mL (≈ 3.29 µM) | 32 µg/mL (≈ 52.7 µM) | 4 µg/mL (≈ 6.58 µM) | > 32 µg/mL | 8 µg/mL (≈ 13.2 µM) | 8 µg/mL (≈ 13.2 µM) | > 32 µg/mL
CN(C)Cc1ccc2c(N(C)C)c3c(c(O)c2c1)C(=O)C1=C(O)[C@]2(O)C(=O)C(C(N)=O)=C(O)[C@@H](N(C)C)[C@@H]2C[C@@H]1C3 | 0.25 µg/mL (≈ 0.443 µM) | 2 µg/mL (≈ 3.54 µM) | 0.25 µg/mL (≈ 0.443 µM) | 0.25 µg/mL (≈ 0.443 µM) | 2 µg/mL (≈ 3.54 µM) | < 0.0156 µg/mL | 0.25 µg/mL (≈ 0.443 µM) | 2 µg/mL (≈ 3.54 µM) |  | 16 µg/mL (≈ 28.3 µM) | > 32 µg/mL | 32 µg/mL (≈ 56.7 µM) | 8 µg/mL (≈ 14.2 µM) | 
CN(C)c1cccc2c(O)c3c(cc12)C[C@H]1C[C@H]2[C@H](N(C)C)C(O)=C(C(N)=O)C(=O)[C@@]2(O)C(O)=C1C3=O | 1 µg/mL (≈ 1.97 µM) | 2 µg/mL (≈ 3.94 µM) | 1 µg/mL (≈ 1.97 µM) | 1 µg/mL (≈ 1.97 µM) | 2 µg/mL (≈ 3.94 µM) | 4 µg/mL (≈ 7.88 µM) | 8 µg/mL (≈ 15.8 µM) |  | > 32 µg/mL | 16 µg/mL (≈ 31.5 µM) | > 32 µg/mL | > 32 µg/mL | > 32 µg/mL | > 32 µg/mL
CCCNCc1ccc2c(OC)c3c(c(O)c2c1)C(=O)C1=C(O)[C@]2(O)C(=O)C(C(N)=O)=C(O)[C@@H](N(C)C)[C@@H]2C[C@@H]1C3 | 0.25 µg/mL (≈ 0.442 µM) | 2 µg/mL (≈ 3.54 µM) | 0.0625 µg/mL (≈ 0.11 µM) | 0.125 µg/mL (≈ 0.221 µM) | 2 µg/mL (≈ 3.54 µM) | 0.0156 µg/mL (≈ 0.0276 µM) | 0.125 µg/mL (≈ 0.221 µM) | 1 µg/mL (≈ 1.77 µM) | 8 µg/mL (≈ 14.1 µM) | 1 µg/mL (≈ 1.77 µM) | 16 µg/mL (≈ 28.3 µM) | 1 µg/mL (≈ 1.77 µM) | 1 µg/mL (≈ 1.77 µM) | 
COc1cccc2c(O)c3c(cc12)C[C@H]1C[C@H]2[C@H](N(C)C)C(O)=C(C(N)=O)C(=O)[C@@]2(O)C(O)=C1C3=O |  | 0.5 µg/mL (≈ 1.01 µM) |  | 0.5 µg/mL (≈ 1.01 µM) | 1 µg/mL (≈ 2.02 µM) | 2 µg/mL (≈ 4.04 µM) | 4 µg/mL (≈ 8.09 µM) | > 32 µg/mL | > 32 µg/mL | 32 µg/mL (≈ 64.7 µM) | > 32 µg/mL | > 32 µg/mL | > 32 µg/mL | > 32 µg/mL
CN(C)[C@@H]1C(O)=C(C(N)=O)C(=O)[C@@]2(O)C(O)=C3C(=O)c4c(cc5ccc(-c6cccnc6)cc5c4O)C[C@H]3C[C@@H]12 | 1 µg/mL (≈ 1.85 µM) | 1 µg/mL (≈ 1.85 µM) |  | 0.5 µg/mL (≈ 0.923 µM) | 0.25 µg/mL (≈ 0.462 µM) | > 32 µg/mL | > 32 µg/mL | > 32 µg/mL | > 32 µg/mL | > 32 µg/mL | > 32 µg/mL | > 32 µg/mL | > 32 µg/mL | > 32 µg/mL
CN(C)[C@@H]1C(O)=C(C(N)=O)C(=O)[C@@]2(O)C(O)=C3C(=O)c4c(c(Cl)c5ccc(CN6CCC6)cc5c4O)C[C@H]3C[C@@H]12 | 1 µg/mL (≈ 1.76 µM) | 2 µg/mL (≈ 3.52 µM) | 1 µg/mL (≈ 1.76 µM) | 0.25 µg/mL (≈ 0.44 µM) | 2 µg/mL (≈ 3.52 µM) |  | 0.5 µg/mL (≈ 0.88 µM) | 2 µg/mL (≈ 3.52 µM) | 16 µg/mL (≈ 28.2 µM) | 2 µg/mL (≈ 3.52 µM) | > 32 µg/mL | 8 µg/mL (≈ 14.1 µM) | 4 µg/mL (≈ 7.04 µM) | 8 µg/mL (≈ 14.1 µM)
